Assay results published in publication PMC3310199 (Journal of Medicinal Chemistry, 2012).
Entries after “also recorded” stand apart in the source; their conditions may differ. Where a SMILES comes first, the peptide text is derived from it. The star is where a group is joined. Cbz = O=C(OCc1ccccc1)*; CHN2 = [N-]=[N+]=C*

Columns and labels:
[1] = biological target: T1, streptococcal cysteine protease SpeB (Streptococcus pyogenes serotype M1, UniProt P0C0J1); experiment: SpeB activity assay; type: biochemical, S. pyogenes; conditions: SpeB 0.28 μM, 4.8 × 10^3 molar excess of peptide/analogue
T1 sequence (P0C0J1 146-398): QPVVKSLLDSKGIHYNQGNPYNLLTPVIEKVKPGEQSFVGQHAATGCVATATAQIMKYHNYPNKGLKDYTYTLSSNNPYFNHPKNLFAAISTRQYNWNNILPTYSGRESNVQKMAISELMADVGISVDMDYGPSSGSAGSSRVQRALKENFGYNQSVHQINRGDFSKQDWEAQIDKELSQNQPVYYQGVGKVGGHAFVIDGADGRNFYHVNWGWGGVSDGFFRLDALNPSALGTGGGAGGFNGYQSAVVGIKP
How it was run: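 SpeB was purified from S. pyogenes strain 5448 culture medium by ammonium sulfate precipitation and ion exchange. It was activated with 2 mM DTT for 30 min at 37 °C, and active amount was set by E-64 active-site titration. Enzyme was preincubated 15 min at RT with test compound (stock 30 mM in 50% DMSO/phosphate pH 7.4). BPFA was then added (1 mM solution, 0.1 M phosphate pH 6) and OD405 change recorded. Triplicates.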

papain [2] = biological target: T2, papain (Carica papaya, UniProt P00784); experiment: Determination of inhibition constants; type: biochemical; conditions: 5 μM papain, Nα-benzoyl-DL-arginine 4-nitroanilide 0.25-6 mM
T2 sequence (P00784 134-345): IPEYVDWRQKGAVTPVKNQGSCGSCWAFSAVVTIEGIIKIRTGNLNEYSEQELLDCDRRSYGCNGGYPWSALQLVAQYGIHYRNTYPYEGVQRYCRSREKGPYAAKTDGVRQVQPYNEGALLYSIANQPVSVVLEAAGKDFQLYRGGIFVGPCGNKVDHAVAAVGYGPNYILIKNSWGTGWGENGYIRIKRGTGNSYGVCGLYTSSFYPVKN
How it was run: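 Initial velocities were measured with or without inhibitor at Nα-benzoyl-DL-arginine 4-nitroanilide 6, 3, 1, 0.5 or 0.25 mM and 5 μM papain. Ki was derived by nonlinear regression fitted to a competitive inhibition model.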

papain [3] = biological target: T2, papain; experiment: Papain activity assay; type: biochemical; conditions: papain 0.9 μM, 4.8 × 10^3 molar excess of peptide/analogue
How it was run: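 Papain was taken up in pH 6.2 phosphate buffer with EDTA and DTT. It was preincubated 10 min at RT with test compound (stock 30 mM in 50% DMSO/phosphate pH 6.2). Substrate (stock 100 mM in DMSO) was added, then 2 h at 37 °C. Reactions were stopped with glacial acetic acid and cleavage read as Abs405. Duplicates were run on two separate occasions.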

IdeS [4] = biological target: T3, IdeS (Streptococcus pyogenes, UniProt Q9F1R7); type: biochemical; conditions: for inhibitory activity toward IdeS (Figure 4): IdeS 0.8 μM, 4.8 × 10^3 molar excess of peptide/analogue, IgG1 substrate
T3 sequence (Q9F1R7 30-339): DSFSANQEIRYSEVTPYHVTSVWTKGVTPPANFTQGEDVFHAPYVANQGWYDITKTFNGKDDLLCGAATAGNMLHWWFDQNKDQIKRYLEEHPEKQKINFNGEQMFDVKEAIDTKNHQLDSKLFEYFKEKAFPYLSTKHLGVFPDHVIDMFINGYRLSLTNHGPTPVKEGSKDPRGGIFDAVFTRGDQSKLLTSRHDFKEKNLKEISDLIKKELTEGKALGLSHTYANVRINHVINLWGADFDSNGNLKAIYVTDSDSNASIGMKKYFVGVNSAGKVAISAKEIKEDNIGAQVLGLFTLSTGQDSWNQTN
How it was run: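 Recombinant His-Trx-IdeS was expressed in E. coli BL21, the tag removed with TEV protease, and purified by Ni2+-resin and size exclusion. Enzyme was preincubated with test compound (stock 30 mM in 50% DMSO/phosphate pH 7.4) 15 min at RT. Human IgG1 was added, then 20 min at 37 °C, stopped with iodoacetamide. Protein A-CM5 SPR was read at 190 s post-injection against no-enzyme controls, converted to fraction active IdeS via a standard curve. Triplicates.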

IdeS [5] = biological target: T3, IdeS; conditions: cited from earlier work

Row | SMILES | inhibitory effect on SpeB activity (Figure 5A) [1] | inhibitory effect on papain activity (Figure 5B) (papain [3]) | inhibitory activity toward IdeS (Figure 4) (IdeS [4]) | inhibition of IdeS by known inhibitors (IdeS [5]) | other results
1 | CCN(CC(N)=O)[C@H]1CCCN(C(=O)[C@H](CC(C)C)NC(=O)[C@@H](N)CC(C)C)C1 [(S)-LLpipEtG] | clearly improved degree of inhibition | – | – | – | –
2 | CC(C)C[C@H](N)C(=O)N1CCC[C@@H](NCC(N)=O)C1 [(R)-LpipG, (−)-2-[(1-L-Leucinyl-(R)-piperidin-3-yl)amino]acetamide] | do not inhibit SpeB | hardly affecting papain | most potent inhibitors; also recorded: potent inhibitors of IdeS | – | effect on initial velocities of papain activity (papain [2]): remained unchanged
3 | CC(C)C[C@H](N)C(=O)N1CCC[C@H](NCC(=O)N2CCC[C@H]2C(N)=O)C1 [(S)-LpipGP] | no inhibitory activity | even more active toward papain | most potent inhibitors; also recorded: most active inhibitors of IdeS | – | –
4 | Cc1ccc(S(=O)(=O)N[C@@H](Cc2ccccc2)C(=O)CCl)cc1 [TPCK, tosyl phenylalanyl chloromethyl ketone] | – | – | – | reported to inhibit IdeS | –
5 | CC(C)C[C@H](N)C(=O)NCC(=O)N1CCC[C@@H](N2CCC[C@H]2C(N)=O)C1 [(R)-LGpipP] | inhibited SpeB activity | most active analogue | – | – | –
6 | NC(=O)[C@@H]1CCCN1C(=O)CN[C@@H]1CCCNC1 [(R)-pipGP] | no inhibitory activity | even more active toward papain | most potent inhibitors; also recorded: most active inhibitors of IdeS | – | –
7 | NC(=O)CN[C@H]1CCCNC1 [(S)-pipG, (+)-2-((S)-Piperidin-3-ylamino)acetamide] | do not inhibit SpeB | hardly affecting papain | most potent inhibitors; also recorded: potent inhibitors of IdeS | – | effect on initial velocities of papain activity (papain [2]): remained unchanged; ligand efficiency (LE) for IdeS inhibition (IdeS [4]; binding energy per atom considered): most favorable peptide analogue in the series
8 | CC(C)CC(NC(=O)OCc1ccccc1)C(=O)NC(C(=O)NCC(=O)C=[N+]=[N-])C(C)C (stereo not drawn) [Z-LVG CHN2, N-benzyloxycarbonyl-leucyl-valyl-glycine diazomethylketone] (Cbz-Leu-Val-Gly-CHN2; configuration not given here) | – | – | – | reported to inhibit IdeS | –
9 | CC(C)C[C@H](N)C(=O)NCC(=O)N1CCC[C@H](N2CCC[C@H]2C(N)=O)C1 [(S)-LGpipP] | inhibited SpeB activity | – | – | – | –
10 | NC(=O)[C@@H]1CCCN1C(=O)CN[C@H]1CCCNC1 [(S)-pipGP] | – | – | most potent inhibitors | – | –
11 | CC(C)C[C@H](NC(=O)C1OC1C(=O)O)C(=O)NCCCCN=C(N)N (stereo in doubt) [E64, 1-[N-[(3-trans-carboxyoxirane-2-carbonyl)-L-leucyl]amino]-4-guanidinobutane] | – | – | – | not inhibited | –
12 | Cc1ccc(S(=O)(=O)N[C@@H](CCCCN)C(=O)CCl)cc1 [TLCK, tosyl lysyl chloromethyl ketone] | – | – | – | reported to inhibit IdeS | –
